This series in a line: Toxicity liver stage against HepG2, at 10uM. It is filed as cell-based. Set-up: test concentration 10 uM, cell line HepG2-A16-CD81EGFP. The conditions noted are these: human, HepG2-A16-CD81EGFP cells; read-out: INHIBITION
In short, it runs like this:
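Uninfected HepG2-A16-CD81EGFP cells, 3 × 10^3 per well, 1536-well, plated on prespotted compound at 10 μM final, parasite-free screening media added to match infected plates; puromycin 10 μM positive, DMSO 0.5% negative; run in parallel with 48 h PbLuc assay at 37 °C, 5% CO2; viability by CellTiter-Glo luminescence, normalized to controls.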
Turning to `Cc1ccc(CNC2(Cc3cc(-c4ccc(F)cc4)on3)COC2)o1`, the cytotoxicity at 10 µM was 8.13%.

Regarding `Cc1cccc2c1nc1n2[C@@H](CNC(=O)NC(C)C)COC1`, the cytotoxicity at 10 µM came to 0.0962%.

For the compound `O=C(Nc1ccccc1)[C@H]1CN2CC[C@H]1C[C@@H]2Cn1cc(CCO)nn1`, the cytotoxicity at 10 µM was -0.843%.

With `O=C(c1cccnc1Oc1ccc(Cl)cc1)N1CC[C@@H](O)C1`, the cytotoxicity at 10 µM was -3.36%.

Regarding `CCOc1ccc(NC(=O)C2OC(c3cccs3)=NN2C(C)=O)cc1` (configuration not stated), the cytotoxicity at 10 µM was 4.77%.

As to `CC(C)CCc1n[nH]c(C(=O)O)c1Br`, the cytotoxicity at 10 µM is -3.09%.

Turning to `CN1CCN(C(=O)c2cc3sccc3n2Cc2ccccc2)CC1`, the cytotoxicity at 10 µM amounted to 4.38%.

As to `COc1nn(C)cc1C(=O)N1CCC(c2ccccc2)C1` (configuration not stated), the cytotoxicity at 10 µM is -2.18%.

On to `O=C(c1ccc(Cl)cc1-n1cnnn1)N1CCC2(CC1)OCCO2`, for which the cytotoxicity at 10 µM worked out at 3.51%.

With `CC(C)CNc1nc(C(=O)/N=c2\[nH]nc(C(C)(C)C)s2)cs1`, the cytotoxicity at 10 µM turned out to be 9.6%.

For `CCOCCCNC(=O)c1cn(CC)nc1C`, the cytotoxicity at 10 µM worked out at 5.37%.

`c1cnc(N2CCCC(Cc3nccs3)C2)nc1` (configuration not stated): the cytotoxicity at 10 µM turned out to be 0.45%.

`CC(C)C(=O)NCCc1cc2nc(-c3ccncc3)ccn2n1`: the cytotoxicity at 10 µM amounted to 4.94%.

For `CC(C(=O)N1CCCC1)n1nc(-c2cccs2)cc(N)c1=O` (configuration not stated), the cytotoxicity at 10 µM was determined as 6.66%.

Turning to `Cc1nn(C(C)C)cc1S(=O)(=O)N(C)Cc1nonc1C`, the cytotoxicity at 10 µM was 11.6%.

Turning to `CC(C)c1nnc(CCC(=O)N2CCOC(c3cnccn3)C2)o1` (configuration not stated), the cytotoxicity at 10 µM is -2.01%.

As for `O=S(=O)(c1ccccc1)N1C[C@@H]2CCCCN(Cc3cccs3)[C@@H]2C1`, the cytotoxicity at 10 µM is 1.56%.

As to `Cc1ccc(S(=O)(=O)N2CCCC(c3n[nH]cc3C(=O)N(C)C)C2)cc1` (configuration not stated), the cytotoxicity at 10 µM turned out to be 6.91%.

As to `CC(C)Nc1ncc(-c2ccncc2)c([C@@H]2CCCO2)n1`, the cytotoxicity at 10 µM stood at 10.8%.

Regarding `CCCS(=O)(=O)N1CCN(C(C)(C)CO)CC1`, the cytotoxicity at 10 µM is -0.45%.

As for `O=C(c1ccc(CN2CCCC2)cc1)N1CCCC(n2cccn2)C1` (configuration not stated), the cytotoxicity at 10 µM was -1.88%.

Regarding `O=C(c1ccc(O)nc1)N1CCc2ccc(O)cc2C1`, the cytotoxicity at 10 µM was -8.77%.

For `CN(CCc1ccncc1)Cc1nccn1Cc1ccccc1`, the cytotoxicity at 10 µM was 15.1%.

For the compound `COCCC(C)NC(=O)Nc1ccc(N2CCOC2=O)c(OC)c1` (configuration not stated), the cytotoxicity at 10 µM was 6.48%.

For `COc1ccc(CN(C)Cc2cccc(C#N)c2)c(OC)c1`, the cytotoxicity at 10 µM is -4.48%.

Regarding `CS(=O)(=O)NCCNC(=O)c1cnc(-c2ccccc2)nc1`, the cytotoxicity at 10 µM was 5.3%.

Turning to `COc1ccc(Oc2ccc(CNC(=O)C(C)n3cncn3)cn2)cc1` (configuration not stated), the cytotoxicity at 10 µM worked out at 5.42%.

Take `CCCN1CCN(C(=O)c2cccnc2-n2cncn2)CC1`: the cytotoxicity at 10 µM was determined as 5.28%.

Consider `Cc1nnc(C(C)NCC2(c3ccc(Cl)cc3)CCOCC2)o1` (configuration not stated), for which the cytotoxicity at 10 µM is -1.47%.

Take `CC(NC(=O)C(C)(C)C#N)c1ccc(OCC2CC2)c(F)c1` (configuration not stated): the cytotoxicity at 10 µM turned out to be 2.31%.

As to `Cn1cc(CC2CCN(C(=O)NCc3csc(C4CC4)n3)C2)cn1` (configuration not stated), the cytotoxicity at 10 µM is 5.22%.

Take `NC(=O)C1CCN(C(=O)Cc2ccc(Cl)c(Cl)c2)CC1`: the cytotoxicity at 10 µM amounted to 5.82%.

Turning to `Cc1ccsc1C(=O)NC(C)c1ccc2c(c1)CCC(=O)N2` (configuration not stated), the cytotoxicity at 10 µM is -12.4%.

Regarding `Cc1cnc(CCNC(Cc2ccncc2)C(F)(F)F)s1` (configuration not stated), the cytotoxicity at 10 µM is 24.4%.

Regarding `O=C1NCCCCC1NCc1csc(-c2ccsc2)n1` (configuration not stated), the cytotoxicity at 10 µM was determined as 3.27%.

For the compound `CCC(SC)C(=O)N1CCC(n2cccn2)CC1` (configuration not stated), the cytotoxicity at 10 µM is -45.8%.

Regarding `O=C(Nc1cc2c(cc1Br)OCCO2)NC1CCS(=O)(=O)C1` (configuration not stated), the cytotoxicity at 10 µM was -9.82%.

For `CN1C(=O)CC(N(C)Cc2nc3ccccc3c(=O)[nH]2)C1=O` (configuration not stated), the cytotoxicity at 10 µM was found to be 7.61%.

As to `Cc1cc(NCc2ccc(CS(N)(=O)=O)cc2)nc(C)n1`, the cytotoxicity at 10 µM is -7.2%.

Take `NC(=O)c1cc(C2CCCN(Cc3ccc4c(c3)OCCO4)C2)n[nH]1` (configuration not stated): the cytotoxicity at 10 µM is -7%.

For the compound `COc1ccnc(NC2CCN(CC(=O)N3CCCC3)CC2)n1`, the cytotoxicity at 10 µM is -7.88%.

As to `CS(=O)(=O)NCCC(=O)N1CCN(S(=O)(=O)c2ccc(Br)cc2)CC1`, the cytotoxicity at 10 µM is -29.6%.

Consider `CNS(=O)(=O)c1cccc(C(C)NCc2ccccc2)c1` (configuration not stated), for which the cytotoxicity at 10 µM is -2.29%.

As to `Cn1c(C(=O)N2CCC(C(=O)N3CCCC3)CC2)c(Cl)c2ccccc21`, the cytotoxicity at 10 µM was found to be 3.12%.

As for `CC(=O)c1ccccc1C(=O)NCC1(CO)CC1`, the cytotoxicity at 10 µM was -18.9%.

Turning to `Cn1cc(CN2CCOCC3(CCN(C4CCOCC4)C3)C2)cn1` (configuration not stated), the cytotoxicity at 10 µM is -3.92%.

For `COCC1CC2(CCN(Cc3cccnc3)CC2)CN1C(C)C` (configuration not stated), the cytotoxicity at 10 µM is -4.21%.

On to `COCCN1C[C@@H]2[C@@H](OC)CCN(C(=O)c3cccc(OC)c3)[C@@H]2C1`, for which the cytotoxicity at 10 µM was -1.01%.

Turning to `Cc1ccc(NC2(C(=O)NCc3c(C)n[nH]c3C)CCCC2)cc1`, the cytotoxicity at 10 µM is 3.73%.

As for `COc1cc2c(cc1C(=O)N1CCCCC1c1ccccn1)CCC2` (configuration not stated), the cytotoxicity at 10 µM is -2.8%.

Regarding `CCOCCn1nc(C)cc1C(=O)N1CC(C)(C)[C@@](C)(O)C1`, the cytotoxicity at 10 µM came to 0.301%.

On to `CN(C)c1ccc(C(=O)N2CCCN(C3CCCCC3)CC2)cn1`, for which the cytotoxicity at 10 µM is -6.46%.

For the compound `O=C(O)[C@@H]1CN(C(=O)CCC(F)(F)F)C[C@H]1c1ccncc1`, the cytotoxicity at 10 µM was found to be 0.108%.

For the compound `O=C(c1cnn[nH]1)N1CCCC1c1nc2cc(F)ccc2[nH]1` (configuration not stated), the cytotoxicity at 10 µM was found to be 2.68%.

For `CC(O)Cc1cn(CC2CCN(c3nccc4occc34)CC2)nn1` (configuration not stated), the cytotoxicity at 10 µM was -6.64%.

`CCOCC(=O)N1CCC(c2nccn2C)CC1`: the cytotoxicity at 10 µM was -53.4%.

Consider `Cc1cc(C)cc(CN2CCN(Cc3cc(C#N)n(C)c3)CC2=O)c1`, for which the cytotoxicity at 10 µM came out at 6.24%.

As to `CN(C)c1nc(NCCc2ccccn2)ncc1F`, the cytotoxicity at 10 µM was -4.84%.

As for `COc1ccc(C(=O)NCc2ccon2)cc1F`, the cytotoxicity at 10 µM turned out to be 0.824%.

With `CCCN1CCCC2(CCN(c3nccc(OC)n3)C2)C1=O` (configuration not stated), the cytotoxicity at 10 µM is -4.74%.

Consider `COc1ccc(C(=O)N2CCC(Oc3ccccc3C)(C(=O)O)CC2)o1`, for which the cytotoxicity at 10 µM was 13.2%.

On to `O=C(O)C(c1cccc2c1OCC2)N1CCC(N2CCSCC2)CC1` (configuration not stated), for which the cytotoxicity at 10 µM worked out at 6.14%.

With `Cc1ccnc(NCCNC(=O)c2ccccc2NCC(=O)O)c1`, the cytotoxicity at 10 µM is -12.7%.

For the compound `CCc1cnc(C)nc1NCCN1CCCCCC1`, the cytotoxicity at 10 µM is -10.8%.

On to `CC(C)NC(=O)c1nnn(-c2cccc(C(F)(F)F)c2)c1N`, for which the cytotoxicity at 10 µM is -11.5%.

With `COc1cccc(S(=O)(=O)N2CCC(O)(CN(C)C)C2)c1` (configuration not stated), the cytotoxicity at 10 µM is 3.85%.

Consider `O=C(c1cccn1Cc1cccs1)N1CCC(C(=O)N2CCCC2)CC1`, for which the cytotoxicity at 10 µM is -1.23%.

On to `Cc1ccc(C(CNC(=O)NCc2ccccn2)N2CCOCC2)o1` (configuration not stated), for which the cytotoxicity at 10 µM is -14.9%.

`CCc1ocnc1C(=O)N1CCCC1c1noc(C(C)C)n1` (configuration not stated): the cytotoxicity at 10 µM is -8.69%.

As for `c1cnnc(N2CCCC(NCc3cccc4c3OCCCO4)C2)c1` (configuration not stated), the cytotoxicity at 10 µM is -19.8%.

For `CC(C)Oc1ncccc1CNC(=O)c1cc(C2CC2)on1`, the cytotoxicity at 10 µM was -17.7%.

Take `COc1cc(C)nc(N2CCN(C(=O)c3ccoc3C)CC2)n1`: the cytotoxicity at 10 µM was -21.8%.

As to `CN(C)c1ncccc1CNS(=O)(=O)c1c(F)cccc1F`, the cytotoxicity at 10 µM is -9.91%.

For the compound `COC(=O)c1cccn1C1CCN(Cc2cccnc2)CC1`, the cytotoxicity at 10 µM is -25.6%.

For the compound `Cc1cn2nc(N3CCCCC3Cn3cccn3)sc2n1` (configuration not stated), the cytotoxicity at 10 µM was -1.14%.

In the case of `O=C(c1ccc(NC2CC2)nc1)N1CCC(Nc2cccnn2)CC1`, the cytotoxicity at 10 µM was -12.6%.

For the compound `CC(C)c1nc2c(n1C)CCN(CC(=O)Nc1ccncc1)C2`, the cytotoxicity at 10 µM came out at 0.698%.

For `CCN(Cc1ccc(OC)c(F)c1)Cc1nc2c(cnn2C)c(=O)[nH]1`, the cytotoxicity at 10 µM came to 2.2%.

For `CC(=O)N(Cc1noc(C)n1)C1CCN(Cc2ncc(C(C)C)o2)C1` (configuration not stated), the cytotoxicity at 10 µM is -13.2%.

In the case of `Cn1cnnc1C1CCCN(C(=O)c2cc(Cl)cc(Cl)c2)C1` (configuration not stated), the cytotoxicity at 10 µM was -9.91%.

Regarding `Cc1cc(NC(=O)C(C)N2CCN(c3nccs3)CC2)on1` (configuration not stated), the cytotoxicity at 10 µM was -12.6%.

On to `Cc1cc(C)n(CC2CN(CC(=O)Nc3nncs3)CCO2)n1` (configuration not stated), for which the cytotoxicity at 10 µM was -2.97%.

Turning to `Cc1cnn(C2CCCN(C(=O)c3ccc(N(C)C)nn3)C2)c1` (configuration not stated), the cytotoxicity at 10 µM was -5.36%.

Take `COc1c(CNCc2ccc(CN(C)C)cc2)c(C(C)C)nn1C`: the cytotoxicity at 10 µM is -11.2%.

Regarding `Cc1cc(CN(C)C(=O)c2cccc(N3CCCC3=O)c2)no1`, the cytotoxicity at 10 µM amounted to 0.376%.

For `CN(C)c1ncccc1CNC(=O)N1CCCC1CN1CCCCC1` (configuration not stated), the cytotoxicity at 10 µM was -0.986%.

As to `O=C(NC1CCN(c2snc3ccccc23)CC1)C1CCC1`, the cytotoxicity at 10 µM worked out at 4.5%.

Regarding `Cc1nc(C)n(C2CCCN(C(=O)c3csnn3)C2)n1` (configuration not stated), the cytotoxicity at 10 µM was -5.48%.

In the case of `COc1ccc(C(=O)N2CCCC(CNS(C)(=O)=O)C2)cc1F` (configuration not stated), the cytotoxicity at 10 µM is -5.45%.

Regarding `Cc1cc(NC(=O)C(C)N2CCCN(c3nccs3)CC2)on1` (configuration not stated), the cytotoxicity at 10 µM came to 1.79%.

With `CN1CC(=O)N(c2cnn(C)c2)CC12CCN(Cc1nccn1C)C2` (configuration not stated), the cytotoxicity at 10 µM was -15.3%.

With `CCO[C@H]1CO[C@@]2(CCCN(Cc3nc(C)cs3)C2)C1`, the cytotoxicity at 10 µM is -9.75%.

In the case of `Cc1nc(C2CCCNC2)nc2c1CCCN2Cc1ccccn1` (configuration not stated), the cytotoxicity at 10 µM was -2.76%.

Consider `CN1CCN(Cc2cn3c(n2)CN(C2CCOCC2)CC3)CC1`, for which the cytotoxicity at 10 µM turned out to be 3.91%.

Regarding `CN(C)C(=O)CN1CCOCC2(C1)CN(c1ncccn1)CCO2` (configuration not stated), the cytotoxicity at 10 µM stood at 1.71%.

In the case of `CC1c2ncc(CN3CCN(C)CC3)n2CCN1Cc1ccc(F)cc1` (configuration not stated), the cytotoxicity at 10 µM worked out at 2.49%.

Regarding `CN(C)c1nc2c(c(N(C)C)n1)CCN(C(=O)CN1C[C@H]3CC[C@@H]1C3)C2`, the cytotoxicity at 10 µM is 4.45%.
